Seven compounds from ChEMBL document CHEMBL2163309, “Discovery of novel 2-aryl-4-benzoyl-imidazole (ABI-III) analogues targeting tubulin polymerization as antiproliferative agents” (J Med Chem, 2012) can be followed below.

Assay [1] deals with PC-3. Nature of the assay: Antiproliferative activity against human PC3 cells after 48 hrs by SRB assay. It counts as functional, cell-based. The conditions noted are these: PC-3, 48 h. (In general: The SRB assay estimates cell density from bound dye.)
Assay [2] is described as follows: Antiproliferative activity against human paclitaxel-resistant PC3-TxR cells after 48 hrs by SRB assay. It counts as functional, cell-based.
The next assay relates to LNCaP. The assay is described as follows: Antiproliferative activity against human LNCAP cells after 48 hrs by SRB assay. It counts as functional, cell-based.
Assay [3] in a line: Antiproliferative activity against human WM164 cells after 48 hrs by SRB assay. Format: functional, cell-based. The conditions noted are these: WM164, 48 h.
The test system of a further assay is DU-145. The assay is described as follows: Antiproliferative activity against human DU145 cells after 48 hrs by SRB assay. It counts as functional, cell-based. The conditions noted are these: DU-145, 48 h. In outline:
(§1)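 Run as part of a panel of two human metastatic melanoma lines (A375, WM164) and three human prostate cancer lines (LNCaP, PC-3, Du 145), following previously described methods. Colchicine served as the positive control.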

Another assay deals with A-375. The assay is described as follows: Antiproliferative activity against human A375 cells after 48 hrs by SRB assay. The conditions noted are these: A-375, 48 h. It counts as functional, cell-based. The method, boiled down: as §1
Assay [4] is filed under the species Bos taurus. Nature of the assay: Inhibition of bovine brain tubulin polymerization measured for every 1 min for 20 mins by spectrophotometer analysis. The method, boiled down: (§2)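 Bovine brain tubulin (>97% pure), 0.4 mg per assay, exposed to test compound at 5 or 10 μM in 5% DMSO vehicle, with a DMSO-only control and colchicine 5 μM as positive control. Polymerization followed by absorbance at 340 nm at 37 °C, read every minute for 20 min. Percent inhibition of polymerization taken at 20 min.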

The species entered for assay [5] is Bos taurus. Nature of the assay: Inhibition of bovine brain tubulin polymerization at 10 uM measured for every 1 min for 20 mins by spectrophotometer analysis. In outline:
as §2

Assay [6] relates to PC-3. The assay is described as follows: Resistance index, ratio of IC50 for human paclitaxel-resistant PC3-TxR cells to IC50 for human PC3 cells.
For assay [7], the species on record is Bos taurus. Nature of the assay: Inhibition of bovine brain tubulin polymerization at 5 uM measured for every 1 min for 20 mins by spectrophotometer analysis. In outline:
as §2

The next assay is filed under the species Homo sapiens. Conditions: 10 to 1000 nM.

The source made the active and inactive calls. The calls are words filed in the database; no cut-off is given here.

One may read the IC50 as the midpoint of a concentration-inhibition curve. Higher therefore signals weaker potency. As to `CC(=O)O[C@H]1C(=O)[C@@]2(C)[C@H]([C@H](OC(=O)c3ccccc3)[C@]3(O)C[C@H](OC(=O)[C@H](O)[C@@H](NC(=O)c4ccccc4)c4ccccc4)C(C)=C1C3(C)C)[C@]1(OC(C)=O)CO[C@@H]1C[C@@H]2O` [PACLITAXEL], the concentration for half-maximal inhibition (IC50) turned out to be 0.4 nM with PC-3 [1] and 188 nM in assay [2].

For `COc1cc2c(c(OC)c1OC)-c1ccc(OC)c(=O)cc1[C@@H](NC(C)=O)CC2` [COLCHICINE], the IC50 in the assay with LNCaP stood at 16.3 nM; in assay [3], 29 nM; in the assay on DU-145, 11.2 nM; in the assay with PC-3 [1], 11.5 nM; with A-375, 20.6 nM.

As a reminder, the inhibition is how much of the control response was suppressed. As to `COc1cc(C(=O)c2cn(C)c(-c3cn(C)c4ccccc34)n2)cc(OC)c1OC`, the inhibition result in the assay listed under Bos taurus [4] was “Dose-dependent effect”; in the assay filed under Bos taurus [5], 80%; in the assay filed under Bos taurus [7], 65%. Also, the IC50 was 35.9 nM with LNCaP; 24.2 nM in assay [3]; 76.5 nM with DU-145; 20.8 nM in the assay with PC-3 [1]; 18.8 nM with A-375; 22.4 nM in assay [2]. In the assay on PC-3 [6], the “Ratio IC50” value came out at 1.1.

Turning to `COc1cc(C(=O)c2cnc(-c3c[nH]c4ccccc34)[nH]2)cc(OC)c1OC` [SABIZABULIN], the inhibition result in the assay listed under Bos taurus [4] is “Dose-dependent effect”; in the assay filed under Bos taurus [7], 70%. Besides, the IC50 turned out to be 2.8 nM with LNCaP; 5.3 nM in [3]; 3.9 nM in the assay with DU-145; 3.7 nM in the assay on PC-3 [1]; 3.2 nM in the assay with A-375; 3.7 nM in assay [2]. For the same compound, in the assay listed under Bos taurus [5], the inhibition entry is “Active”. Further, the “Ratio IC50” value in the assay on PC-3 [6] is listed as 1. Besides, the inhibition entry in the assay listed under Homo sapiens was “inactive”.

As for `COc1cc(C(=O)c2c[nH]c(-c3coc4ccccc34)n2)cc(OC)c1OC`, the inhibition result is “Dose-dependent effect” in the assay listed under Bos taurus [4], 60% in the assay filed under Bos taurus [5] and 30% in the assay filed under Bos taurus [7]. Also, the concentration for half-maximal inhibition (IC50) worked out at 14.1 nM in the assay with LNCaP; 73.6 nM in [3]; 45 nM with DU-145; 33.3 nM in the assay with PC-3 [1]; 53.4 nM with A-375; 42.8 nM in [2]. Moreover, in the assay on PC-3 [6], the “Ratio IC50” value is on record as 1.

Turning to `COc1cc(C(=O)c2c[nH]c(-c3csc4ccccc34)n2)cc(OC)c1OC`, the figures for the inhibition result in the assay listed under Bos taurus [4] and in the assay filed under Bos taurus [5] were “Dose-dependent effect” and 30%, respectively. Also, the IC50 in the assay on LNCaP stood at 29.1 nM; in [3] it was 45.7 nM; with DU-145 it was 51.2 nM; with PC-3 [1], 20.8 nM; in the assay with A-375, 41 nM; in assay [2], 98.6 nM. In addition, the “Ratio IC50” value with PC-3 [6] is 0.9. In addition, the inhibition result in the assay listed under Bos taurus [7] was “inactive”.

Regarding `COc1cc(C(=O)c2c[nH]c(-c3cn(S(=O)(=O)c4ccccc4)c4ccccc34)n2)cc(OC)c1OC`, the inhibition result is “Dose-dependent effect” in the assay listed under Bos taurus [4], 85% in the assay filed under Bos taurus [5] and 67% in the assay filed under Bos taurus [7]. Also, the IC50 in the assay on LNCaP came to 107 nM; in assay [3], 166 nM; with DU-145, 189 nM; in the assay on PC-3 [1], 33.3 nM; with A-375 it was 414 nM; in [2], 27.6 nM. In the assay on PC-3 [6], the “Ratio IC50” value came to 0.9.
